The source of these data is ChEMBL document CHEMBL4433215, “SAR Studies and Biological Characterization of a Chromen-4-one Derivative as an Anti-Trypanosoma brucei Agent” (ACS Med Chem Lett, 2019).

For series [1], the system named is Trypanosoma brucei. The series is described as follows: Antitrypanosomal activity against Trypanosoma brucei bloodstream form assessed as parasite growth inhibition at 10 uM after 72 hrs by resazurin dye-based assay relative to control. It is filed as functional. The note with it: read-out: GI. An outline of the steps:
(§1)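 T. brucei bloodstream forms were screened first. Compounds giving over 70% parasite growth inhibition then went to a full dose–response curve to derive EC50. Pentamidine was the reference.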

The subject of series [2] is Trypanosoma brucei. The experiment in a line: Antitrypanosomal activity against Trypanosoma brucei bloodstream form after 72 hrs by resazurin dye-based assay relative to control. The format is functional, organism-based. An outline of the steps: as §1
The nature of series [3]: Cytotoxicity against human THP1 cells by MTT assay. The format is cell-based, THP-1.
The nature of series [4]: Selectivity index, ratio of CC50 for cytotoxicity against human THP1 cells to EC50 for antitrypanosomal activity against Trypanosoma brucei bloodstream form. The format is toxicity, cell-based. Particulars: read-out: Ratio CC50/EC50; call rule not given here.
In series [5] the target is Voltage-gated inwardly rectifying potassium channel KCNH2 (Homo sapiens, UniProt Q12809). The series is described as follows: Inhibition of human ERG at 10 uM after 2 hrs by fluorescence polarization assay. An outline of the steps: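 Single-concentration screen at 10 μM within an early in vitro ADME-tox panel, covering cytotoxicity in A549 cells and hERG inhibition.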
A general note: In fluorescence polarisation assays a small probe gives low polarisation when free and higher when bound to something large.

The test system of another series is 786-0. The experiment in a line: Mitochondrial toxicity in human 786-O cells at 10 uM after 6 hrs by MitoTracker Red chloromethyl-X-rosamine based assay. It is filed as cell-based. The note with it: 786-0, 6 h.

Bounds are passed on as bounds.

Voltage-gated inwardly rectifying potassium channel KCNH2, sequence (Q12809 whole entry): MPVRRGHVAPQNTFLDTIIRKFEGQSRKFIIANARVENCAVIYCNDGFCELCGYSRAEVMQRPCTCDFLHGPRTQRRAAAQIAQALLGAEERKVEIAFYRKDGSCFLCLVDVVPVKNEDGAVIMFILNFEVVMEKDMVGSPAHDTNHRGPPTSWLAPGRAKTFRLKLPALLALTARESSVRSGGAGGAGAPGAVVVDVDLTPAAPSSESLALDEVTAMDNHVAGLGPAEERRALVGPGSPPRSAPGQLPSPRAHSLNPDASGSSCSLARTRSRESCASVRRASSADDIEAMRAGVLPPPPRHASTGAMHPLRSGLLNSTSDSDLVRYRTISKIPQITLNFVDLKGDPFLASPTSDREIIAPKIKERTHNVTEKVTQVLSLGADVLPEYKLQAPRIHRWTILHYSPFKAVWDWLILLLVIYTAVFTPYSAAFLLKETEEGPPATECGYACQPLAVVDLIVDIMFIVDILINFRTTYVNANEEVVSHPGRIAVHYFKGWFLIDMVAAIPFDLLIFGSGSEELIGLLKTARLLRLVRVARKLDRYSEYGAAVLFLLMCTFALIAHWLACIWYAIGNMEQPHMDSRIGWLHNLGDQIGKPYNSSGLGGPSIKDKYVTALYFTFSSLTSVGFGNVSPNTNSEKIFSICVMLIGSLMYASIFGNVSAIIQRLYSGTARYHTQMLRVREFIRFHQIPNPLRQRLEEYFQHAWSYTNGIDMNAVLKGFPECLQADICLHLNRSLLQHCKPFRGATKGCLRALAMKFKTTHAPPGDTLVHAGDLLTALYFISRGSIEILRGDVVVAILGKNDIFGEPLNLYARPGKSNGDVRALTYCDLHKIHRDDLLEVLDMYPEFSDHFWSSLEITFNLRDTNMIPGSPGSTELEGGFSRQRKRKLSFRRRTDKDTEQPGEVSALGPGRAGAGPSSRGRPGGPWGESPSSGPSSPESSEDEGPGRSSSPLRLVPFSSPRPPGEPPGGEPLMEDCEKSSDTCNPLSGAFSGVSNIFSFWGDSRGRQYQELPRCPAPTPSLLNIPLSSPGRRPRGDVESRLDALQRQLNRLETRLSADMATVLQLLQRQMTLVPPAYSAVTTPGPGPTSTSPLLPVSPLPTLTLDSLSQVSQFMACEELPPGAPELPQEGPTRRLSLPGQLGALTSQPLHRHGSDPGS

Usually EC50 stands for the concentration that produces a half-maximal response. Read a low EC50 as greater potency. As a reminder, the CC50 is the concentration that lowers cell viability or growth by half. Read a low CC50 as harm at low concentration. As for `COc1ccc2c(=O)c(OC(=O)C(C)(C)C)c(-c3ccc4c(c3)OCO4)oc2c1`, the inhibition of growth at 10 µM in the series with Trypanosoma brucei [1] was determined as 100%. The EC50 in the series on Trypanosoma brucei [2] worked out at 1.1 µM. Moreover, in series [3], the CC50 was greater than 100 µM. Moreover, the selectivity ratio in series [4] is greater than 92. Besides, the “inhibition (INH)” value in series [5] was “Not Active”. Moreover, the Activity entry with 786-0 is reported as “Non-Toxic”.
As for `CCOc1c(-c2ccc3c(c2)OCO3)oc2cc(OC)ccc2c1=O`, the inhibition of growth at 10 µM in the series on Trypanosoma brucei [1] was determined as 18%. Besides, the EC50 in the series with Trypanosoma brucei [2] was greater than 10 µM. Further, in series [3], the CC50 lay in the range of 50 to 100 µM. Besides, the “inhibition (INH)” value in series [5] is given as “Not Active”. Moreover, the Activity result in the series on 786-0 is on record as “Non-Toxic”.
On to `COc1ccc2c(=O)c(O)c(-c3ccc4c(c3)CCO4)oc2c1`, for which the inhibition of growth at 10 µM with Trypanosoma brucei [1] worked out at 100%. Further, the midpoint of the response with Trypanosoma brucei [2], the EC50, lay at 3.1 µM. This molecule returned a CC50 in series [3] of 25 to 50 µM. In series [4], the selectivity ratio turned out to be 8. The “inhibition (INH)” value in series [5] is recorded as “Not Active”. Also, the Activity result in the series on 786-0 was “Non-Toxic”.
As to `CCCCC(=O)Oc1c(-c2ccc3c(c2)OCO3)oc2cc(OC)ccc2c1=O`, the inhibition of growth at 10 µM in the series on Trypanosoma brucei [1] amounted to 100%. In the series on Trypanosoma brucei [2], this molecule registered an EC50 of 0.6 µM. This molecule had a CC50 in series [3] of less than 12.5 µM. In series [4], the selectivity ratio amounted to 22. Moreover, in series [5], the “inhibition (INH)” value was “Not Active”. Also, the Activity result in the series with 786-0 is “Non-Toxic”.
With `COc1ccc2oc(-c3ccc4c(c3)OCO4)c(O)c(=O)c2c1`, in the series with Trypanosoma brucei [1], the inhibition of growth at 10 µM was found to be 19%. Moreover, the CC50 in series [3] is less than 12.5 µM. The “inhibition (INH)” value in series [5] was “Not Active”. Further, in the series on 786-0, the Activity entry is recorded as “Non-Toxic”.
As to `COc1ccc2c(=O)c(OC(C)=O)c(-c3ccc4c(c3)OCO4)oc2c1`, the inhibition of growth at 10 µM in the series on Trypanosoma brucei [1] was found to be 100%. The midpoint of the response in the series with Trypanosoma brucei [2], the EC50, lay at 0.3 µM. The same molecule yielded a CC50 in series [3] of less than 12.5 µM. Further, in series [4], the selectivity ratio turned out to be 46. The “inhibition (INH)” value in series [5] is listed as “Not Active”. In addition, in the series with 786-0, the Activity result was “Non-Toxic”.
Consider `O=c1c(O)c(-c2ccc3c(c2)OCO3)oc2ccc(Br)cc12`, for which the inhibition of growth at 10 µM with Trypanosoma brucei [1] stood at 38%. In addition, the CC50 in series [3] fell in the range of 12.5 to 25 µM. Also, the “inhibition (INH)” value in series [5] was “Not Active”. In the series on 786-0, the Activity entry was “Non-Toxic”.
Regarding `COc1ccc2c(=O)c(O)c(-c3ccc4c(c3)OCCO4)oc2c1`, the inhibition of growth at 10 µM with Trypanosoma brucei [1] was found to be 71%. The same molecule showed an EC50 with Trypanosoma brucei [2] greater than 10 µM. The molecule further returned a CC50 in series [3] of 50 to 100 µM. The “inhibition (INH)” value in series [5] is “Not Active”. In addition, the Activity entry in the series with 786-0 is reported as “Non-Toxic”.
Take `O=c1c(O)c(-c2ccc3c(c2)OCO3)oc2ccc(F)cc12`: in the series on Trypanosoma brucei [1], the inhibition of growth at 10 µM turned out to be 7%. In series [3], the CC50 is 12.5 to 25 µM. Also, in series [5], the “inhibition (INH)” value is listed as “Not Active”. Also, the Activity entry in the series on 786-0 was “Non-Toxic”.
Take `CCCOc1c(-c2ccc3c(c2)OCO3)oc2cc(OC)ccc2c1=O`: the inhibition of growth at 10 µM in the series with Trypanosoma brucei [1] was determined as 20%. In the series with Trypanosoma brucei [2], this molecule displayed an EC50 greater than 10 µM. Moreover, in series [3], the CC50 was 12.5 to 25 µM. Moreover, in series [5], the “inhibition (INH)” value is recorded as “Not Active”. Further, the Activity result in the series with 786-0 is listed as “Non-Toxic”.
For `COc1ccc2c(=O)c(OC(=O)N(C)C)c(-c3ccc4c(c3)OCO4)oc2c1` the same measures were 25%, greater than 10 µM, greater than 100 µM, “Not Active” and “Non-Toxic”.
As for `O=c1c(O)c(-c2ccc3c(c2)OCO3)oc2ccc(Cl)cc12`, the inhibition of growth at 10 µM with Trypanosoma brucei [1] is 13%. The CC50 in series [3] is less than 12.5 µM. For the same molecule, the “inhibition (INH)” value in series [5] is “Not Active”. Further, the Activity result in the series with 786-0 is “Non-Toxic”.
For the molecule `COc1ccc2c(=O)c(O)c(-c3ccc4c(c3)OC(F)(F)O4)oc2c1`, the inhibition of growth at 10 µM in the series with Trypanosoma brucei [1] is 47%. In the series on Trypanosoma brucei [2], this molecule showed a half-maximal effective concentration (EC50) greater than 10 µM. In series [3], this molecule returned a CC50 greater than 100 µM. In series [5], the “inhibition (INH)” value is given as “Not Active”. Moreover, the Activity result in the series on 786-0 is given as “Non-Toxic”.
Broadly, the IC50 is the concentration at which inhibition is half-maximal. A low value points to greater potency in that assay. Take `N=C(N)c1ccc(OCCCCCOc2ccc(C(=N)N)cc2)cc1` [PENTAMIDINE]: in the series on Trypanosoma brucei [2], the IC50 is 0.00155 µM.
